Reference: ChEMBL document CHEMBL1137287, “Peptidyl-urea based inhibitors of soluble epoxide hydrolases” (Bioorg Med Chem Lett, 2006)

What was measured:
[1] = Plasma concentration in dog at 0.3 mg/kg, po after 480 min; assay type: ADME, organism-based, Canis lupus familiaris; set-up: dose 0.3 mg/kg, route oral
Method in brief: (§1)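 Dogs given oral dose of 0.3 mg/kg per inhibitor, three different inhibitors per dog per experiment, formulated at 6 mg/mL in triglycerides (tristearate, 6 mL). AUC estimated from plasma concentration (nM) versus time (min) plot.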

[2] = Plasma concentration in dog at 0.3 mg/kg, po after 30 min; assay type: ADME, organism-based, Canis lupus familiaris; set-up: dose 0.3 mg/kg, route oral; method in brief: as §1
[3] = Plasma concentration in dog at 0.3 mg/kg, po after 60 min; assay type: ADME, organism-based, Canis lupus familiaris; set-up: dose 0.3 mg/kg, route oral; method in brief: as §1
[4] = Plasma concentration in dog at 0.3 mg/kg, po after 15 min; assay type: ADME, organism-based, Canis lupus familiaris; set-up: dose 0.3 mg/kg, route oral; method in brief: as §1
[5] = Plasma concentration in dog at 0.3 mg/kg, po after 360 min; assay type: ADME, organism-based, Canis lupus familiaris; set-up: dose 0.3 mg/kg, route oral; method in brief: as §1
[6] = Plasma concentration in dog at 0.3 mg/kg, po after 120 min; assay type: ADME, organism-based, Canis lupus familiaris; set-up: dose 0.3 mg/kg, route oral; method in brief: as §1
[7] = Plasma concentration in dog at 0.3 mg/kg, po after 300 min; assay type: ADME, organism-based, Canis lupus familiaris; set-up: dose 0.3 mg/kg, route oral; method in brief: as §1
[8] = Plasma concentration in dog at 0.3 mg/kg, po after 240 min; assay type: ADME, organism-based, Canis lupus familiaris; set-up: dose 0.3 mg/kg, route oral; method in brief: as §1
[9] = Plasma concentration in dog at 0.3 mg/kg, po after 180 min; assay type: ADME, organism-based, Canis lupus familiaris; set-up: dose 0.3 mg/kg, route oral; method in brief: as §1
[10] = Solubility in sodium phosphate buffer at pH 7.4; assay type: physicochemical
Method in brief: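 Solubility measured in sodium phosphate buffer, 100 mM, pH 7.4, following a previously described procedure.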

[11] = target: T1, Bifunctional epoxide hydrolase 2 (Mus musculus, UniProt P34914); test: Inhibition of mouse recombinant soluble Epoxide hydrolase
T1 sequence (P34914 whole entry): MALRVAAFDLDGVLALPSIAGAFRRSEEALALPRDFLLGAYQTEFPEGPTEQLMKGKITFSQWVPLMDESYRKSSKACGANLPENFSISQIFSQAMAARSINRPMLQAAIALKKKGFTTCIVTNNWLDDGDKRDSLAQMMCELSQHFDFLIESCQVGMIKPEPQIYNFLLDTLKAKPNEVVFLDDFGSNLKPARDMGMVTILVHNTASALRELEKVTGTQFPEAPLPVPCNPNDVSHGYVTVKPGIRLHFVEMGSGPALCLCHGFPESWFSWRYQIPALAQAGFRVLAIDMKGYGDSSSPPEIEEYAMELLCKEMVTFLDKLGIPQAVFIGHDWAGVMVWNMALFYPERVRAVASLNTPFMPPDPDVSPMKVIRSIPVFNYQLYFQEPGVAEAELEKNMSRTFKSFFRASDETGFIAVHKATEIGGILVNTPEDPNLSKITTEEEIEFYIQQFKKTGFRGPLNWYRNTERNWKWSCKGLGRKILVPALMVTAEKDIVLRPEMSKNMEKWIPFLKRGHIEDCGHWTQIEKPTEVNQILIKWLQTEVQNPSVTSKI

[12] = target: T2, Bifunctional epoxide hydrolase 2 (Homo sapiens, UniProt P34913); test: Inhibition of human recombinant soluble Epoxide hydrolase
T2 sequence (P34913 whole entry): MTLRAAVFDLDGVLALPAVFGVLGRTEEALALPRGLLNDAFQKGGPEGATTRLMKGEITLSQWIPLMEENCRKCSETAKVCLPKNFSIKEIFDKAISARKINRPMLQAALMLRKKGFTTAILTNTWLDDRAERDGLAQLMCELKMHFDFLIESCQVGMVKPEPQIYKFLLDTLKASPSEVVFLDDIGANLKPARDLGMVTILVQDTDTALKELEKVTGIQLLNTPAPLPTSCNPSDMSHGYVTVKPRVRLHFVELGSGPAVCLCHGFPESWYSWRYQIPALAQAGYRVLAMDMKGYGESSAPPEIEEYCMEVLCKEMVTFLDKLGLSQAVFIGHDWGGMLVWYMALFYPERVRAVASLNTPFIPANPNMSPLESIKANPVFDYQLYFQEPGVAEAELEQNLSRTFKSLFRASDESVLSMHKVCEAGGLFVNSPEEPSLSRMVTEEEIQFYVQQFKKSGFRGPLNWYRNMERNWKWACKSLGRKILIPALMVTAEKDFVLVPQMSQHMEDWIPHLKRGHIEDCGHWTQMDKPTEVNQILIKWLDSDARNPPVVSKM

[13] = AUC in dog at 0.3 mg/kg, po; assay type: ADME, organism-based, Canis lupus familiaris; set-up: dose 0.3 mg/kg, route oral; settings: plasma; method in brief: as §1

| solubility [10] [µM] | IC50 [11] [µM] | IC50 [12] [µM] | SMILES | other results |
| --- | --- | --- | --- | --- |
| > 500 | 0.56 | 41 | CC(C)[C@H](NC(=O)CCCCCNC(=O)NC1CCCCC1)C(=O)O |  |
| > 500 | 1.4 | 17 | CC(C)[C@H](NC(=O)CCCNC(=O)NC1CCCCC1)C(=O)O |  |
| > 500 | 1 | 25 | N=C(N)NCCC[C@H](NC(=O)CCCNC(=O)NC1CCCCC1)C(=O)O |  |
| > 500 | > 100 | > 100 | CC(C)[C@H](NC(=O)CNC(=O)NC1CCCCC1)C(=O)O |  |
|  | 1.9 | 36 | O=C(O)CCCNC(=O)NC1CCCCC1 |  |
| > 500 | 1.6 | 21 | O=C(CCCNC(=O)NC1CCCCC1)N[C@@H](Cc1ccccc1)C(=O)O |  |
| > 500 | 1.7 | 24 | O=C(O)CC[C@H](NC(=O)CCCNC(=O)NC1CCCCC1)C(=O)O |  |
| > 500 | 0.05 | 30 | O=C(CCCNC(=O)NC1CCCCC1)N[C@@H](Cc1cnc[nH]1)C(=O)O |  |
| > 500 | 51 | > 100 | O=C(O)CC[C@H](NC(=O)CCCCCNC(=O)NC1CCCCC1)C(=O)O |  |

The remaining lines, values behind:

| SMILES | solubility [10] [µM] | IC50 [11] [µM] | IC50 [12] [µM] | other results |
| --- | --- | --- | --- | --- |
| O=C(O)CCCCCCCCCCCNC(=O)NC12CC3CC(CC(C3)C1)C2 |  |  |  | concentration at 8 h [1]: 0.86 nM; concentration at 0.5 h [2]: 20.4 nM; concentration at 1 h [3]: 30.7 nM; concentration at 0.25 h [4]: 6.97 nM; concentration at 6 h [5]: 1.17 nM; concentration at 2 h [6]: 26.3 nM; concentration at 5 h [7]: 1.61 nM; concentration at 4 h [8]: 6.12 nM; concentration at 3 h [9]: 13.4 nM |
| NC(N)=NCCC[C@H](NC(=O)CNC(=O)NC1CCCCC1)C(=O)O | > 500 | > 100 | > 100 |  |
| O=C(O)CC[C@H](NC(=O)CNC(=O)NC1CCCCC1)C(=O)O | > 500 | > 100 | > 100 |  |
| O=C(CCCCCNC(=O)NC1CCCCC1)N[C@@H](Cc1cnc[nH]1)C(=O)O | > 500 | 0.06 | > 100 |  |
| O=C(CNC(=O)NC1CCCCC1)N[C@@H](Cc1ccccc1)C(=O)O | > 500 | 18 | > 100 |  |
| NC(N)=NCCC[C@H](NC(=O)CCCCCNC(=O)NC1CCCCC1)C(=O)O | > 500 | 0.23 | > 100 |  |
| O=C(CCCCCNC(=O)NC12CC3CC(CC(C3)C1)C2)N[C@@H](Cc1ccccc1)C(=O)N[C@@H](Cc1c[nH]c2ccccc12)C(=O)O | > 500 |  |  | AUC [13]: < 1.67 nM·h; concentration at 0.5 h [2]: 0.82 nM; concentration at 1 h [3]: 0.33 nM; concentration at 0.25 h [4]: 0.62 nM; Ki [12]: 0.015 µM |
| O=C(CNC(=O)NC1CCCCC1)N[C@@H](Cc1cnc[nH]1)C(=O)O | > 500 | 36 | > 100 |  |
| O=C(CCCCCNC(=O)NC1CCCCC1)N[C@@H](Cc1ccccc1)C(=O)O (stereo in doubt; form 1) |  | 0.15 | 2.7 |  |
